Calls of active or inactive are those of the source. The calls are words filed in the database; no cut-off is given here. Residues, ends and D or L forms follow the SMILES beside them. *: point of attachment. Cbz = O=C(OCc1ccccc1)*

The target of experiment [1] is T1, Prostaglandin G/H synthase 1 (Ovis aries, UniProt P05979).
T1 sequence (P05979 whole entry): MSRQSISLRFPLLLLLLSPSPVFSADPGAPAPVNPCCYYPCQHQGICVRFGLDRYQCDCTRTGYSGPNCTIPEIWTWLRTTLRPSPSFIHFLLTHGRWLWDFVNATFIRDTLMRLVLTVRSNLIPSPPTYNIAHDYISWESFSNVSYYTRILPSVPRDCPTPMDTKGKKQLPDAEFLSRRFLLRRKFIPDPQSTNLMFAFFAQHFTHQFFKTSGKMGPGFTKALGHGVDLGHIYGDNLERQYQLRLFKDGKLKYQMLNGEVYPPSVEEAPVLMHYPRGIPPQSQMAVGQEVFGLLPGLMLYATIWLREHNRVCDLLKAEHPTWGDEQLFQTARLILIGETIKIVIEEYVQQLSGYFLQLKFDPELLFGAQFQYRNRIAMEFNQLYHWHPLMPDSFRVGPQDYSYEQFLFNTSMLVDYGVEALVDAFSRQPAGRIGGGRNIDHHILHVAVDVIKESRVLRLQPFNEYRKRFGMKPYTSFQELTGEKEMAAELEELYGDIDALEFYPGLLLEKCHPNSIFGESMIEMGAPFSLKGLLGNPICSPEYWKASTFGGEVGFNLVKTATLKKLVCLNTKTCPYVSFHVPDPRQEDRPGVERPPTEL
As to the kind of experiment: Inhibition of ovine COX1 assessed as reduction in PGH2-derived PGF2alpha using arachidonic acid as substrate preincubated for 10 mins followed by substrate addition measured after 2 mins by enzyme immunoassay. The essentials:
(§1)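 Ovine COX-1 and human recombinant COX-2 with heme are preincubated with inhibitor for 10 min at 37 °C. Arachidonic acid is then added for 2 min at 37 °C. Prostaglandins are quantified by competitive AChE-tracer EIA, read at 420 nm. Four concentrations (10^-5 to 10^-8 M) are tested in triplicate. IC50 is taken from the dose-response curve of the mean % inhibition.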

Experiment [2] in a line: Selectivity index, ratio of IC50 for ovine COX1 to IC50 for human recombinant COX2. Summed up: as §1
Experiment [3] addresses T2, Prostaglandin G/H synthase 2 (Homo sapiens, UniProt P35354).
T2 sequence (P35354 whole entry): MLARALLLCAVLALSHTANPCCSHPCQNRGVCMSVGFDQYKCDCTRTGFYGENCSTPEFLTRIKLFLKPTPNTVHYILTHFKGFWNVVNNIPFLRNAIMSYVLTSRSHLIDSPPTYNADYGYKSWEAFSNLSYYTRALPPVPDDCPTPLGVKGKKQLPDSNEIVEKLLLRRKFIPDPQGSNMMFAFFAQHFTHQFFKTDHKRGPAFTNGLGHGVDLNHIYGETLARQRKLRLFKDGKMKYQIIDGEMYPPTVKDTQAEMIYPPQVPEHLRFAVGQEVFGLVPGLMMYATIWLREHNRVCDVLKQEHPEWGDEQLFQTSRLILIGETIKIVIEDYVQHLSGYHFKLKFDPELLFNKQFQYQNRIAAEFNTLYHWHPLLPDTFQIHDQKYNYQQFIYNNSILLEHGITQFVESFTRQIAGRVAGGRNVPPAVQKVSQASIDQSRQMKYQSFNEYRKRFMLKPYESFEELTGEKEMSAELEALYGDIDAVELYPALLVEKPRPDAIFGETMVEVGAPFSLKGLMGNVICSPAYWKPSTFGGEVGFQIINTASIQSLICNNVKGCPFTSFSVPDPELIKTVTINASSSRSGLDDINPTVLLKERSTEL
The experiment is described as follows: Inhibition of human recombinant COX2 assessed as reduction in PGH2-derived PGF2alpha using arachidonic acid as substrate preincubated for 10 mins followed by substrate addition measured after 2 mins by enzyme immunoassay.

Experiment [4] relates to Mus musculus. The experiment is described as follows: Analgesic activity in Swiss albino mouse assessed as reduction in capsaicin-induced paw licking at 5 to 10 mg/kg, ip dosed 30 mins before capsaicin injection measured for 10 mins. The experiment is classed as functional, organism-based. The essentials:
(§2)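 Swiss albino mice of either sex (25-35 g), kept at 22 ± 2 °C on a 12 h light/dark cycle with free food and water. 5 animals per group. Capsaicin (1.6 μg in 20 μL) is injected into the plantar surface of the hind paw. Pain is scored as the number of paw lickings over 10 min.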

Experiment [5] concerns Mus musculus. The experiment is described as follows: Analgesic activity in Swiss albino mouse assessed as reduction in formalin-induced paw flinches in neurogenic phase at 5 mg/kg, ip dosed 30 mins before formalin injection measured up to 5 mins. The experiment is classed as functional, organism-based. The essentials:
(§3)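 Swiss albino mice of either sex (25-35 g). 20 μL of 2% formalin is injected into the plantar surface of the right hind paw 30 min after treatment. Hind paw flinches are counted for the neurogenic phase (0-5 min) and the inflammatory phase (15-30 min). Results are given as mean ± SEM.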

For experiment [6], the system named is Mus musculus. As to the kind of experiment: Antiinflammatory activity in Swiss albino mouse assessed as reduction in carrageenan-induced paw edema at 10 mg/kg, ip dosed 30 mins before carrageenan injection measured up to 300 mins by vernier calliper method relative to control. The class given is functional, organism-based.
Experiment [7] relates to Mus musculus. As to the kind of experiment: Analgesic activity in Swiss albino mouse assessed as reduction in formalin-induced paw flinches in inflammatory phase at 5 mg/kg, ip dosed 30 mins before formalin injection measured after 15 to 30 mins. The class given is functional, organism-based. Summed up:
as §3

Experiment [8] addresses Prostaglandin G/H synthase 1 (Homo sapiens) (UniProt P23219). As to the kind of experiment: Inhibition of COX1 in healthy human whole blood assessed as calcium ionophore A23187-stimulated TXB2 level at 1 uM preincubated for 60 mins followed by A23187 addition measured after 30 mins by ELISA. The class given is tissue-based. The essentials: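 Fresh venous blood from a healthy volunteer is collected in EDTA. 1 mL samples receive compound, indomethacin or DMSO vehicle (final 1 μM). After 60 min, A23187 is added (final 50 μM). After 30 min, samples are centrifuged at 4 °C and TxB2 in plasma is measured by ELISA, read at 420 nm. Samples are run in duplicate.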

Experiment [9] relates to Mus musculus. The experiment is described as follows: Analgesic activity in Swiss albino mouse assessed as reduction in capsaicin-induced paw licking at 10 mg/kg, ip dosed 30 mins before capsaicin injection measured for 10 mins. The experiment is classed as functional, organism-based. Summed up: as §2

Prostaglandin G/H synthase 1 (Homo sapiens), sequence (P23219 whole entry): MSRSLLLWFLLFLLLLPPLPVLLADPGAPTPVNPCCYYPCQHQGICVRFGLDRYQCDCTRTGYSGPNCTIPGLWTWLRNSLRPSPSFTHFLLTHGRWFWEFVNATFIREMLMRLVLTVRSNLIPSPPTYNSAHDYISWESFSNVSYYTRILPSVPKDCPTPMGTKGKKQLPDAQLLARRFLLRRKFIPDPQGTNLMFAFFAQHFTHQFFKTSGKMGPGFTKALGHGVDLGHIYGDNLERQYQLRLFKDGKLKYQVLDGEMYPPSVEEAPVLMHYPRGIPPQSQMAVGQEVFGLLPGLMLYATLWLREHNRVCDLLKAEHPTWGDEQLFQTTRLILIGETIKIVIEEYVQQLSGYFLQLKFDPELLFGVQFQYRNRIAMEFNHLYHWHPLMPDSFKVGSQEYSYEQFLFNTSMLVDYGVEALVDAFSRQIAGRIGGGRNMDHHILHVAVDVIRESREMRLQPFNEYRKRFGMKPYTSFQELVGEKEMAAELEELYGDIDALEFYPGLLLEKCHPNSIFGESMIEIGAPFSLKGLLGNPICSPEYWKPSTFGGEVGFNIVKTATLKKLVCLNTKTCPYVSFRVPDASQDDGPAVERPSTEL

Regarding `COC(=O)CNC(=O)CNC(=O)OCc1ccccc1` (Cbz-Gly-Gly-OMe), the values for the IC50 in [1] and in experiment [3] were greater than 10 µM and 1 µM, respectively. Further, in experiment [2], the Ratio IC50 is greater than 10.
`COC(=O)[C@H](CC(C)C)NC(=O)[C@@H](NC(=O)[C@H](C)NC(=O)CNC(=O)OCc1ccccc1)C(C)C` (Cbz-GAVL-OMe): the IC50 is greater than 10 µM in experiment [1] and 22 µM in experiment [3].
For the molecule `COC(=O)[C@@H](NC(=O)[C@H](C)NC(=O)CNC(=O)OCc1ccccc1)C(C)C` (Cbz-Gly-Ala-Val-OMe), the IC50 came to 8 µM in experiment [1] and 0.1 µM in experiment [3]. Besides, in experiment [2], the Ratio IC50 was found to be 80. For the same molecule, in experiment [4], the result was Active.
As to `O=C(O)CNC(=O)CNC(=O)OCc1ccccc1` (Cbz-Gly-Gly-OH), in experiment [1], the IC50 is greater than 10 µM.
For the molecule `CC(C)[C@H](NC(=O)[C@H](C)NC(=O)CNC(=O)OCc1ccccc1)C(=O)O` (Cbz-Gly-Ala-Val-OH), the IC50 is greater than 10 µM in experiment [1] and 3 µM in experiment [3]. The Ratio IC50 in [2] is greater than 3.
As to `CC(C)C[C@H](NC(=O)[C@H](C)NC(=O)[C@@H](NC(=O)CNC(=O)OCc1ccccc1)C(C)C)C(=O)O` (Cbz-GVAL-OH), the IC50 came out at 3 µM in experiment [1] and 0.3 µM in experiment [3]. For the same molecule, in experiment [2], the Ratio IC50 amounted to 10.
Consider `O=C(O)Cc1ccccc1Nc1c(Cl)cccc1Cl`, for which, in experiment [5], the outcome was inactive. Moreover, the result in experiment [6] and in experiment [7] was Active.
As for `CC(C)C[C@H](NC(=O)CNC(=O)[C@@H](NC(=O)OCc1ccccc1)C(C)C)C(=O)N[C@@H](C)C(=O)O` (Cbz-VGLA-OH), the IC50 is 0.3 µM in [1] and 0.05 µM in [3]. The Ratio IC50 in experiment [2] worked out at 6.
As to `COC(=O)[C@H](CC(C)C)NC(=O)[C@H](C)NC(=O)[C@@H](NC(=O)CNC(=O)OCc1ccccc1)C(C)C` (Cbz-GVAL-OMe), the IC50 is greater than 10 µM in [1] and 19 µM in [3].
`COC(=O)CNC(=O)[C@@H](NC(=O)OCc1ccccc1)C(C)C` (Cbz-Val-Gly-OMe): the IC50 is greater than 10 µM in experiment [1] and 75 µM in [3].
In the case of `COC(=O)[C@H](CC(C)C)NC(=O)CNC(=O)[C@@H](N)C(C)C` (H-Val-Gly-Leu-OMe), the IC50 in experiment [1] was greater than 10 µM; in experiment [3] it was 10 µM.
On to `CC(C)C[C@H](NC(=O)[C@@H](NC(=O)[C@H](C)NC(=O)CNC(=O)OCc1ccccc1)C(C)C)C(=O)O` (Cbz-GAVL-OH), for which the half-maximal inhibitory concentration (IC50) in experiment [1] was greater than 10 µM; in [3], 8 µM.
As to `COC(=O)[C@H](C)NC(=O)[C@H](CC(C)C)NC(=O)CNC(=O)[C@@H](NC(=O)OCc1ccccc1)C(C)C` (Cbz-VGLA-OMe), the results for the IC50 in experiment [1] and in experiment [3] were greater than 10 µM and 0.08 µM, respectively. Further, in [2], the Ratio IC50 was greater than 125. Also, the result in experiment [4] was Active.
With `COc1ccc2c(c1)c(CC(=O)O)c(C)n2C(=O)c1ccc(Cl)cc1`, the Activity in experiment [8] amounted to 2.7 ng/mL. Besides, the outcome in experiment [9] was Active.
Regarding `CC(C)C[C@H](NC(=O)CNC(=O)[C@@H](NC(=O)OCc1ccccc1)C(C)C)C(=O)O` (Cbz-Val-Gly-Leu-OH), the IC50 in experiment [1] is greater than 10 µM; in experiment [3], 28 µM.
In the case of `COC(=O)[C@H](CC(C)C)NC(=O)CNC(=O)[C@@H](NC(=O)OCc1ccccc1)C(C)C` (Cbz-Val-Gly-Leu-OMe), the IC50 in experiment [1] is greater than 10 µM; in experiment [3], 56 µM.
`CC(C)C[C@H](NC(=O)[C@H](Cc1ccccc1)NC(=O)CNC(=O)CN)C(=O)O` (H-GGFL-OH): the IC50 in experiment [1] was greater than 10 µM; in experiment [3], 0.4 µM. For the same molecule, the Ratio IC50 in experiment [2] is greater than 25.
Consider `CC(C)C[C@H](NC(=O)[C@H](Cc1ccccc1)NC(=O)CNC(=O)CNC(=O)OCc1ccccc1)C(=O)O` (Cbz-GGFL-OH), for which the IC50 in experiment [1] turned out to be 3 µM; in experiment [3] it was 0.5 µM. Also, the Ratio IC50 in experiment [2] worked out at 6.
In the same order, the values of `COC(=O)[C@@H](NC(=O)[C@H](C)NC(=O)CN)C(C)C` (H-Gly-Ala-Val-OMe) are greater than 10 µM, 10 µM and greater than 1.
As for `CC(C)[C@H](NC(=O)[C@H](C)NC(=O)CN)C(=O)O` (H-Gly-Ala-Val-OH), the IC50 in experiment [1] was 9 µM; in [3], 0.2 µM. Further, the Ratio IC50 in [2] came to 45.
As to `COC(=O)[C@H](CC(C)C)NC(=O)[C@H](Cc1ccccc1)NC(=O)CNC(=O)CNC(=O)OCc1ccccc1` (Cbz-GGFL-OMe), the concentration for half-maximal inhibition (IC50) was greater than 10 µM in experiment [1] and 20 µM in experiment [3].
With `CC(C)[C@H](NC(=O)OCc1ccccc1)C(=O)NCC(=O)O` (Cbz-Val-Gly-OH), the IC50 was greater than 10 µM in experiment [1] and 55 µM in [3].

Source of the values: ChEMBL document CHEMBL3808358, “Rational Design of Small Peptides for Optimal Inhibition of Cyclooxygenase-2: Development of a Highly Effective Anti-Inflammatory Agent” (J Med Chem, 2016).
